The subject of series [1] is Rattus norvegicus. Put plainly: The antihypertensive activity as percentage fall in systolic blood pressure in spontaneously hypertensive rats after a period of 3 hr for a dose of 100 mg/kg po. The series is classed as functional, Artery. Put shortly: (§1)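 Male Okamoto-Aoki SHR, trained, in groups of four matched for mean systolic pressure; one group per run received water vehicle. Oral dosing in water (0.1 mL per 10 g) on two consecutive mornings. After the day-2 dose, rats were restrained at 30.0 ± 1.0 °C. Systolic pressure was read by tail cuff (inflated to 300 mmHg, first pulse) at 1–4 h. % fall is versus the untreated control group, by 1-tail t test (p ≤ 0.05).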

Series [2] has as its system Rattus norvegicus. Put plainly: Percentage fall in systolic blood pressure in spontaneously hypertensive rats after 2 hr following 50 mg/kg p.o. The note with it: route oral. The series is classed as functional, Artery. Put shortly:
as §1

The subject of series [3] is Rattus norvegicus. The series can be described thus: Antihypertensive activity as percentage fall in systolic blood pressure in spontaneously hypertensive rats after a period of 1 hr for a dose of 50 mg/kg. The series is classed as functional, Artery. An outline of the steps: as §1
In series [4] the test system is Rattus norvegicus. The series can be described thus: Percentage fall in systolic blood pressure in spontaneously hypertensive rats after 3 h following 50 mg/kg p.o. The series is classed as functional, Artery. The settings on record: route oral. An outline of the steps: as §1
For series [5], the system named is Rattus norvegicus. The series can be described thus: The antihypertensive activity as percentage fall in systolic blood pressure in spontaneously hypertensive rats after a period of 4 hr for a dose of 100 mg/kg po. The series is classed as functional, Artery. An outline of the steps:
as §1

For series [6], the system named is Rattus norvegicus. Put plainly: The antihypertensive activity as percentage fall in systolic blood pressure in spontaneously hypertensive rats after a period of 1 hr for a dose of 100 mg/kg po. The class given is functional, Artery. Put shortly: as §1
Series [7] deals with Rattus norvegicus. The series can be described thus: The antihypertensive activity as percentage fall in systolic blood pressure in spontaneously hypertensive rats after a period of 2 hr for a dose of 100 mg/kg po. The class given is functional, Artery. Put shortly:
as §1

In series [8] the test system is Rattus norvegicus. Put plainly: Antihypertensive activity as percentage fall in systolic blood pressure in spontaneously hypertensive rats after a period of 4 hr for a dose of 50 mg/kg. The series is classed as functional, organism-based. Set-up: dose 50 mg/kg. The note with it: Artery. Put shortly:
as §1

Series [9] in a line: (§2) Distribution coefficient between 1-Octanol and phosphate buffer at pH7.4. The series is classed as physicochemical. The note with it: 1-octanol/phosphate buffer, pH 7.4.
The test system of series [10] is Canis familiaris. The series can be described thus: Change in mean arterial pressure in anesthetized dogs for a dose of 10 mg/kg. The class given is functional, Canis lupus familiaris, Artery. Put shortly: (§3)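 Dogs anesthetized with sodium pentobarbital (35 mg/kg iv), femoral artery cannulated for pressure, ECG-triggered heart rate, femoral vein for dosing. Rising iv doses were given 90 min apart, and each dose is the full dose, not cumulative. Value is the maximal mean arterial pressure change 10–15 min after each dose, two dogs per compound, ±3 mmHg. Saline served as control.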

In series [11] the test system is Canis familiaris. The series can be described thus: Percent inhibition of the pressor responses to 7.5 ug/kg iv phenylephrine in pentobarbital-anesthetized dogs for a dose of 10 mg/kg. The note with it: Canis lupus familiaris. The series is classed as functional. An outline of the steps:
(§4)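 Pentobarbital-anesthetized dogs (35 mg/kg iv) with femoral arterial pressure recording. Epinephrine (1 μg/kg), norepinephrine (0.75 μg/kg) and phenylephrine (7.5 μg/kg) iv challenges were given about every 10 min before and after rising iv test doses, which were spaced 90 min apart. Value is % inhibition of the pressor response.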

Series [12] relates to Canis familiaris. Put plainly: Change in mean arterial pressure in anesthetized dogs for a dose of 1 mg/kg. The class given is functional, Canis lupus familiaris, Artery. Put shortly: as §3
Series [13] has as its system Canis familiaris. The series can be described thus: (§5) Percent inhibition of the pressor responses to 1 ug/kg iv Epinephrine in pentobarbital-anesthetized dogs for a dose of 0.1 mg/kg. The series is classed as functional. The note with it: Canis lupus familiaris. An outline of the steps:
as §4

Series [14] has as its system Canis familiaris. The series can be described thus: (§6) Percent inhibition of the pressor responses to 1 ug/kg iv Epinephrine in pentobarbital-anesthetized dogs for a dose of 10 mg/kg. The series is classed as functional. The settings on record: Canis lupus familiaris. Put shortly:
as §4

Series [15] has as its system Canis familiaris. Put plainly: Percent inhibition of the pressor responses to 1 ug/kg iv Epinephrine in pentobarbital-anesthetized dogs for a dose of 1 mg/kg. The class given is functional. The note with it: Canis lupus familiaris. An outline of the steps:
as §4

Series [16] has as its system Canis familiaris. Put plainly: Change in mean arterial pressure in anesthetized dogs for a dose of 0.1 mg/kg. The class given is functional, Canis lupus familiaris, Artery. Put shortly: as §3
The subject of series [17] is Canis familiaris. The series can be described thus: Percent inhibition of the pressor responses to 0.75 ug/kg iv norepinephrine in pentobarbital-anesthetized dogs for a dose of 0.1 mg/kg. The series is classed as functional. The settings on record: Canis lupus familiaris. Put shortly:
as §4

Series [18] relates to Canis familiaris. Put plainly: Percent inhibition of the pressor responses to 0.75 ug/kg iv norepinephrine in pentobarbital-anesthetized dogs for a dose of 1 mg/kg. The class given is functional. The settings on record: Canis lupus familiaris. An outline of the steps: as §4
The subject of series [19] is Canis familiaris. The series can be described thus: Percent inhibition of the pressor responses to 7.5 ug/kg iv phenylephrine in pentobarbital-anesthetized dogs for a dose of 1 mg/kg. The series is classed as functional. The settings on record: Canis lupus familiaris. An outline of the steps: as §4
In series [20] the test system is Canis familiaris. The series can be described thus: Percent inhibition of the pressor responses to 7.5 ug/kg iv phenylephrine in pentobarbital-anesthetized dogs for a dose of 0.1 mg/kg. The class given is functional. The note with it: Canis lupus familiaris. Put shortly:
as §4

The test system of series [21] is Rattus norvegicus. Put plainly: The antihypertensive activity as percentage fall in systolic blood pressure in spontaneously hypertensive rats after a period of 1 hr for a dose of 50 mg/kg po.
The subject of series [22] is Rattus norvegicus. Put plainly: The antihypertensive activity as percentage fall in systolic blood pressure in spontaneously hypertensive rats after a period of 2 hr for a dose of 75 mg/kg po; NS=Not significant. The class given is functional, organism-based. Set-up: dose 75 mg/kg. The settings on record: Artery. Put shortly:
(§7)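 Male Okamoto-Aoki SHR, trained, in groups of four matched for systolic pressure, with a concurrent vehicle control group. Oral dosing on two consecutive mornings, in water as solution or suspension at 0.1 mL/10 g. On day 2 rats were restrained at 30.0 ± 1.0 °C. Tail-cuff systolic pressure, four traces per rat, read at each hour. Per cent fall versus control; 1-tail t test, p ≤ 0.05.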

Series [23] has as its system Rattus norvegicus. Put plainly: The antihypertensive activity as percentage fall in systolic blood pressure in spontaneously hypertensive rats after a period of 4 hr for a dose of 75 mg/kg po; NS=Not significant. Set-up: dose 75 mg/kg. The note with it: Artery. The class given is functional, organism-based. Put shortly: as §7
The subject of series [24] is Rattus norvegicus. Put plainly: The antihypertensive activity as percentage fall in systolic blood pressure in spontaneously hypertensive rats after a period of 3 hr for a dose of 75 mg/kg po; NS=Not significant. The series is classed as functional, organism-based. Set-up: dose 75 mg/kg. The note with it: Artery. Put shortly: as §7
Series [25] in a line: as §2. The class given is physicochemical. The note with it: 1-octanol/phosphate buffer, pH 7.4. Put shortly: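 Octanol/buffer distribution measured at pH 7.4 in phosphate with sodium chloride. Either HPLC (0.004 M) or shake flask.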
This is another data set of the same source.

Series [26] relates to Canis familiaris. The description is as §5. The class given is functional. The settings on record: Canis lupus familiaris. Put shortly:
(§8)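 Dogs anesthetized with sodium pentobarbital 35 mg/kg iv; femoral artery cannulated for blood pressure, femoral vein for dosing. Epinephrine 1 μg/kg iv given at about 10-min intervals before and after increasing test doses. Test doses given iv at 90-min intervals. Result is per cent inhibition of the pressor response.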
The source holds these as a separate data set.

For series [27], the system named is Rattus norvegicus. The series can be described thus: Antihypertensive activity as percentage fall in systolic blood pressure in spontaneously hypertensive rats after a period of 4 hr for a dose of 50 mg/kg po. The series is classed as functional, Artery. Put shortly: as §1
Series [28] has as its system Canis familiaris. Put plainly: Percent inhibition of the pressor responses to 0.75 ug/kg iv norepinephrine in pentobarbital-anesthetized dogs for a dose of 10 mg/kg. The class given is functional. The settings on record: Canis lupus familiaris. Put shortly: as §4
For series [29], the system named is Canis familiaris. Put plainly: Percent inhibition of the pressor responses to 0.75 ug/kg iv norepinephrine in pentobarbital-anesthetized dogs for a dose of 5.0 mg/kg. The series is classed as functional. The note with it: Canis lupus familiaris. Put shortly: as §4
Series [30] has as its system Canis familiaris. The series is described as §6. The series is classed as functional. The settings on record: Canis lupus familiaris. Put shortly: as §8
This is another data set of the same source.

The structures appear in SMILES notation. “And” between values parts separate entries of the source, which are not always exact repeats. Identical values can stand only once. The source made the active and inactive calls. The calls are words filed in the database; no cut-off is given here.

For orientation: logD means the decadic logarithm of the distribution of all forms, ionised or not, between an organic phase and buffer at a given pH. Read a high logD as higher lipophilicity. By inhibition in vivo is commonly meant the relative decrease from the control value, in per cent. A lower inhibition in vivo goes with a weak effect.

Take `O=C1NCC2(CCN(CC(O)C3COc4ccccc4O3)CC2)O1` (stereo unspecified): the “Decrease in blood pressure” value worked out at 11% in the series on Rattus norvegicus [1]; 12% with Rattus norvegicus [2]; 28% with Rattus norvegicus [3]; 21% with Rattus norvegicus [4]; 16% with Rattus norvegicus [5]; 24% in the series on Rattus norvegicus [6]. The “Decrease in blood pressure” value in the series with Rattus norvegicus [7] was 14%; with Rattus norvegicus [8], “Not significant”. This compound also yielded a logD in series [9] of 0.98.

Take `O=C(NC1CCN(CCc2c[nH]c3ccccc23)CC1)c1ccccc1` [INDORAMIN]: the “Decrease in blood pressure” value in the series on Rattus norvegicus [2] (50 mg/kg) is 20% and 11%; in the series on Rattus norvegicus [3] it was 33%; in the series on Rattus norvegicus [4], 13%. Further, the MAP with Canis familiaris [10] was -38 mmHg; with Canis familiaris [12], -28 mmHg; in the series with Canis familiaris [16], -5 mmHg. Besides, the inhibition in vivo at 10 mg/kg with Canis familiaris [11] was 93%; with Canis familiaris [14] it was greater than 100%. Moreover, the inhibition in vivo at 0.1 mg/kg in the series on Canis familiaris [13] worked out at 74%; in the series with Canis familiaris [17] it was 21%; in the series on Canis familiaris [20], 65%. For the same compound, the inhibition in vivo at 1 mg/kg with Canis familiaris [15] worked out at 92%; in the series with Canis familiaris [18], 23%; in the series on Canis familiaris [19] it was 83%. In series [9], this compound gave a logD of 2.13.

On to `O=C1NC(Cc2ccccc2)C2(CCN(CCc3c[nH]c4ccccc34)CC2)O1` (stereo unspecified), for which, in the series with Rattus norvegicus [21], the “Decrease in blood pressure” value is recorded as 13%. Moreover, the “Decrease in blood pressure” value in the series on Rattus norvegicus [22], in the series on Rattus norvegicus [23] and in the series with Rattus norvegicus [24] was “inactive” each time. Besides, the logD in [25] was 2.68.

On to `Cc1ccc(N(CC2=NCCN2)c2cccc(O)c2)cc1` [PHENTOLAMINE], for which the results for the inhibition in vivo at 0.1 mg/kg in the series with Canis familiaris [26] and with Canis familiaris [20] were 41% and 42%, respectively. For the same compound, the “Decrease in blood pressure” value in the series with Rattus norvegicus [2] was 30%; in the series on Rattus norvegicus [3], 37%; in the series with Rattus norvegicus [27] it was 16%; in the series on Rattus norvegicus [4], 19%. Also, the values for the MAP with Canis familiaris [10], in the series with Canis familiaris [12] and with Canis familiaris [16] were -33 mmHg, -11 mmHg and -9 mmHg, respectively. Besides, the figures for the inhibition in vivo at 10 mg/kg with Canis familiaris [11], in the series on Canis familiaris [28] and in the series with Canis familiaris [30] were 100%, greater than 100% and greater than 100%, respectively. Further, the inhibition in vivo at 1 mg/kg is greater than 100% in the series with Canis familiaris [15], greater than 100% in the series with Canis familiaris [18] and 86% in the series on Canis familiaris [19]. In the series with Canis familiaris [29], the inhibition in vivo at 5 mg/kg was greater than 100%. Also, the logD in series [9] is 0.82.

The record behind these values is ChEMBL document CHEMBL1121744, “Synthesis and antihypertensive activity of a series of 8-substituted 1-oxa-3,8-diazaspiro[4.5]decan-2-ones” (J Med Chem, 1981).
